In ChEMBL document CHEMBL4196177, “Synthesis, Evaluation, and Structure-Activity Relationship Study of Lanosterol Derivatives To Reverse Mutant-Crystallin-Induced Protein Aggregation” (J Med Chem, 2018):
Residue numbers refer to the chain shown, from its start. The source made the active and inactive calls. No cut-off for these calls is given here.

How the values were obtained:
[1] = system: T1, Gamma-crystallin D (Homo sapiens), P07320 [W43R]; experiment: Induction of redissolving of aggregated gamma-crystallin D W43R mutant (unknown origin) at 200 uM incubated for 24 hrs by ThT-fluorescence based assay
T1 sequence (whole entry): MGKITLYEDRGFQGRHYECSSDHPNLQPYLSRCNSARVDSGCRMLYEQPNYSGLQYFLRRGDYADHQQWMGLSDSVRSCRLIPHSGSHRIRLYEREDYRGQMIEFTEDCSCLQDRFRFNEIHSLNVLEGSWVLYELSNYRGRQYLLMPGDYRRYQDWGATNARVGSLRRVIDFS
How it was run: (§1)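 Purified mutant crystallin proteins, pre-formed into amyloid-like fibrils, were treated with compounds delivered in liposomes, with a liposome-only vehicle control. Redissolution was read as thioflavin T (ThT) fluorescence, n = 3.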

HeLa = experiment: Increase in cell viability of human HeLa cells transfected with peGFP-N1 at 0.04 to 4 uM incubated for 12 hrs by CCK8 assay; assay type: functional, cell-based
[2] = system: T2, Gamma-crystallin C (Homo sapiens), P07315 [G129C]; experiment: Inhibition of gamma-crystallin C G129C mutant (unknown origin)-induced cytotoxicity in human HeLa cells assessed as increase in cell viability at 0.04 to 4 uM incubated for 12 hrs by CCK8 assay; assay type: cell-based
T2 sequence (whole entry): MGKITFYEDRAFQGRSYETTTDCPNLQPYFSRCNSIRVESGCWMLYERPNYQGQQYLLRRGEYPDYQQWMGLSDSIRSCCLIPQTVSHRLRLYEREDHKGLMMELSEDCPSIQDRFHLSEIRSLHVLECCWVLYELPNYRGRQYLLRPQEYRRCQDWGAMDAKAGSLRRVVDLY

[3] = system: T3, Alpha-crystallin B chain (Homo sapiens), P02511 [R120G]; experiment: Inhibition of alpha-crystallin B R120G mutant (unknown origin)-induced cytotoxicity in human HeLa cells assessed as increase in cell viability at 0.04 to 4 uM incubated for 12 hrs by CCK8 assay; assay type: cell-based
T3 sequence (whole entry): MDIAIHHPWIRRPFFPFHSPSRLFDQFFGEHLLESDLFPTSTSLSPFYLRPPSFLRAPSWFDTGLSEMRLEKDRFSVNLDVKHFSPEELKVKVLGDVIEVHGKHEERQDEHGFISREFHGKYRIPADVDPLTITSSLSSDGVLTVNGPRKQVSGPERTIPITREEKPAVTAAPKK

[4] = system: T1, Gamma-crystallin D (Homo sapiens), P07320 [W43R]; experiment: Inhibition of gamma-crystallin D W43R mutant (unknown origin)-induced cytotoxicity in human HLE-B3 cells assessed as increase in cell viability at 0.04 to 4 uM incubated for 12 hrs by CCK8 assay; assay type: cell-based
[5] = system: T3, Alpha-crystallin B chain (Homo sapiens), P02511 [R120G]; experiment: Induction of redissolving of aggregated alpha-crystallin B R120G mutant (unknown origin) at 200 uM incubated for 24 hrs by ThT-fluorescence based assay; how it was run: as §1
[6] = system: T4, Beta-crystallin B2 (Homo sapiens), P43320 [V187E]; experiment: Inhibition of beta-crystallin B2 V187E mutant (unknown origin)-induced cytotoxicity in human HeLa cells assessed as increase in cell viability at 0.04 to 4 uM incubated for 12 hrs by CCK8 assay; assay type: cell-based
T4 sequence (whole entry): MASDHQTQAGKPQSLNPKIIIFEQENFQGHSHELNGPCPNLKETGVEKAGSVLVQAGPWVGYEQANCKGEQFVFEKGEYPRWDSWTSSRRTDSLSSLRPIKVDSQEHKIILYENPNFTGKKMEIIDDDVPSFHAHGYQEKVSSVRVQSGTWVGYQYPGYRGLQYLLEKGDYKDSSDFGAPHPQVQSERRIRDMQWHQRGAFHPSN

[7] = system: T5, Alpha-crystallin A chain (Homo sapiens), P02489 [Y118D]; experiment: Inhibition of alpha-crystallin A Y118D mutant (unknown origin)-induced cytotoxicity in human HLE-B3 cells assessed as increase in cell viability at 0.04 to 4 uM incubated for 12 hrs by CCK8 assay; assay type: cell-based
T5 sequence (whole entry): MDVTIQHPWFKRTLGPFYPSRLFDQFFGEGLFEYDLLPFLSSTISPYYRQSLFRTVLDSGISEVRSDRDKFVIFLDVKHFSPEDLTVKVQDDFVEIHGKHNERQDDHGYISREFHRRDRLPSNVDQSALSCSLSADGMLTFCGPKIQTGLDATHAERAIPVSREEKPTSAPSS

Homo sapiens = organism: Homo sapiens; experiment: Increase in cell viability of human HLE-B3 cells transfected with peGFP-N1 at 0.04 to 4 uM incubated for 12 hrs by CCK8 assay; assay type: functional
[8] = system: T2, Gamma-crystallin C (Homo sapiens), P07315 [G129C]; experiment: Inhibition of gamma-crystallin C G129C mutant (unknown origin)-induced cytotoxicity in human HLE-B3 cells assessed as increase in cell viability at 0.04 to 4 uM incubated for 12 hrs by CCK8 assay; assay type: cell-based
[9] = system: T6, Beta-crystallin B2 (Homo sapiens), P43320 [R188H]; experiment: Induction of redissolving of aggregated beta-crystallin B2 R188H mutant (unknown origin) at 200 uM incubated for 24 hrs by ThT-fluorescence based assay; how it was run: as §1
T6 sequence (whole entry): T4 sequence (whole entry) with E187V, R188H

[10] = system: T7, Alpha-crystallin A chain (Homo sapiens), P02489 [R116H]; experiment: Induction of redissolving of aggregated alpha-crystallin A R116H mutant (unknown origin) at 200 uM incubated for 24 hrs by ThT-fluorescence based assay; how it was run: as §1
T7 sequence (whole entry): T5 sequence (whole entry) with R116H, D118Y

[11] = system: T5, Alpha-crystallin A chain (Homo sapiens), P02489 [Y118D]; experiment: Inhibition of alpha-crystallin A Y118D mutant (unknown origin)-induced cytotoxicity in human HeLa cells assessed as increase in cell viability at 0.04 to 4 uM incubated for 12 hrs by CCK8 assay; assay type: cell-based
[12] = system: T4, Beta-crystallin B2 (Homo sapiens), P43320 [V187E]; experiment: Inhibition of beta-crystallin B2 V187E mutant (unknown origin)-induced cytotoxicity in human HLE-B3 cells assessed as increase in cell viability at 0.04 to 4 uM incubated for 12 hrs by CCK8 assay; assay type: cell-based
[13] = system: T3, Alpha-crystallin B chain (Homo sapiens), P02511 [R120G]; experiment: Inhibition of alpha-crystallin B R120G mutant (unknown origin)-induced cytotoxicity in human HLE-B3 cells assessed as increase in cell viability at 0.04 to 4 uM incubated for 12 hrs by CCK8 assay; assay type: cell-based
[14] = system: T7, Alpha-crystallin A chain (Homo sapiens), P02489 [R116H]; experiment: Induction of redissolving of aggregated alpha-crystallin A R116H mutant (unknown origin) at 200 uM incubated for 24 hrs by transmission-electron-microscopy
How it was run: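 Pre-formed amyloid-like fibrils of mutant crystallin proteins were treated with compounds in liposomes or with a liposome vehicle. Fibrillar structures were then examined by negative-stain transmission electron microscopy.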

[15] = system: T1, Gamma-crystallin D (Homo sapiens), P07320 [W43R]; experiment: Inhibition of gamma-crystallin D W43R mutant (unknown origin)-induced cytotoxicity in human HeLa cells assessed as increase in cell viability at 0.04 to 4 uM incubated for 12 hrs by CCK8 assay; assay type: cell-based

**Q.** Which Activity [1] does the source give for `C[C@H](CCCC(C)(C)O)[C@H]1CC[C@@]2(C)C3=C(CC[C@]12C)[C@@]1(C)CC[C@H](O)C(C)(C)[C@@H]1CC3` here?
**A.** Active

**Q.** And the Activity (HeLa)?
**A.** Active

**Q.** And the inhibition [2]?
**A.** Active

**Q.** What about the inhibition [3] of the same compound?
**A.** Active

**Q.** What about the inhibition [4] of the same compound?
**A.** Active

**Q.** And the Activity [5]?
**A.** Active

**Q.** What about the inhibition [6] of the same compound?
**A.** Active

**Q.** And the inhibition [7]?
**A.** Active

**Q.** And the Activity (Homo sapiens)?
**A.** Active

**Q.** What about the inhibition [8] of the same compound?
**A.** Active

**Q.** What about the Activity [9] of the same compound?
**A.** Active

**Q.** And the Activity [10]?
**A.** Active

**Q.** And the inhibition [11]?
**A.** Active

**Q.** And the inhibition [12]?
**A.** Active

**Q.** What about the inhibition [13] of the same compound?
**A.** Active

**Q.** And the Activity [14]?
**A.** Active

**Q.** And the inhibition [15]?
**A.** Active

**Q.** With `C[C@H](CCCC(C)(C)O)[C@H]1CC[C@@]2(C)[C@@]34CC[C@H]5C(C)(C)/C(=N/O)CC[C@]5(C)[C@]3(CC[C@]12C)O4` as the compound, how does the Activity [1] read?
**A.** inactive

**Q.** And the Activity [5]?
**A.** inactive

**Q.** What about the Activity [9] of the same compound?
**A.** inactive

**Q.** What about the Activity [10] of the same compound?
**A.** inactive

**Q.** What about the Activity [14] of the same compound?
**A.** inactive

**Q.** `C[C@H](CCCC(C)(C)O)[C@H]1CC[C@@]2(C)C3=C(CC[C@]12C)[C@@]1(C)CCC(=O)C(C)(C)[C@@H]1CC3` was tested. Which Activity (HeLa) did it give?
**A.** Active

**Q.** And the inhibition [2]?
**A.** Active

**Q.** And the inhibition [3]?
**A.** Active

**Q.** What about the inhibition [4] of the same compound?
**A.** Active

**Q.** And the inhibition [6]?
**A.** Active

**Q.** What about the inhibition [7] of the same compound?
**A.** Active

**Q.** What about the Activity (Homo sapiens) of the same compound?
**A.** Active

**Q.** And the inhibition [8]?
**A.** Active

**Q.** And the inhibition [11]?
**A.** Active

**Q.** What about the inhibition [12] of the same compound?
**A.** Active

**Q.** And the inhibition [13]?
**A.** Active

**Q.** What about the inhibition [15] of the same compound?
**A.** Active

**Q.** For `C[C@H](CCCC(C)(C)O)[C@H]1CC[C@@]2(C)C3=C(CC[C@]12C)[C@@]1(C)C[C@@H](F)[C@@H](O)C(C)(C)[C@@H]1CC3`, which Activity (HeLa) is on record?
**A.** Active

**Q.** And the inhibition [2]?
**A.** Active

**Q.** And the inhibition [3]?
**A.** Active

**Q.** What about the inhibition [4] of the same compound?
**A.** Active

**Q.** And the inhibition [6]?
**A.** Active

**Q.** What about the inhibition [7] of the same compound?
**A.** Active

**Q.** What about the Activity (Homo sapiens) of the same compound?
**A.** Active

**Q.** What about the inhibition [8] of the same compound?
**A.** Active

**Q.** What about the inhibition [11] of the same compound?
**A.** Active

**Q.** And the inhibition [12]?
**A.** Active

**Q.** And the inhibition [13]?
**A.** Active

**Q.** And the inhibition [15]?
**A.** Active

**Q.** For `C[C@H](CCCC(C)(C)O)[C@H]1CC[C@@]2(C)C3=C(CC[C@]12C)[C@@]1(C)C[C@@H](F)[C@H](O)C(C)(C)[C@@H]1CC3`, which Activity (HeLa) is on record?
**A.** Active

**Q.** And the inhibition [2]?
**A.** Active

**Q.** And the inhibition [3]?
**A.** Active

**Q.** And the inhibition [4]?
**A.** Active

**Q.** What about the inhibition [6] of the same compound?
**A.** Active

**Q.** What about the inhibition [7] of the same compound?
**A.** Active

**Q.** And the Activity (Homo sapiens)?
**A.** Active

**Q.** What about the inhibition [8] of the same compound?
**A.** Active

**Q.** And the inhibition [11]?
**A.** Active

**Q.** And the inhibition [12]?
**A.** Active

**Q.** And the inhibition [13]?
**A.** Active

**Q.** What about the inhibition [15] of the same compound?
**A.** Active

**Q.** `C[C@H](CCCC(C)(C)O)[C@H]1CC[C@@]2(C)C3=CC[C@H]4C(C)(C)[C@@H](O)CC[C@]4(C)C3=CC[C@]12C` was tested. Which Activity (HeLa) did it give?
**A.** Active

**Q.** What about the inhibition [2] of the same compound?
**A.** Active

**Q.** What about the inhibition [3] of the same compound?
**A.** Active

**Q.** And the inhibition [4]?
**A.** Active

**Q.** And the inhibition [6]?
**A.** Active

**Q.** And the inhibition [7]?
**A.** Active

**Q.** And the Activity (Homo sapiens)?
**A.** Active

**Q.** What about the inhibition [8] of the same compound?
**A.** Active

**Q.** What about the inhibition [11] of the same compound?
**A.** Active

**Q.** What about the inhibition [12] of the same compound?
**A.** Active

**Q.** What about the inhibition [13] of the same compound?
**A.** Active

**Q.** And the inhibition [15]?
**A.** Active
